Assay outcomes: PubChem BioAssay, several laboratories
m5-HT2A agonist = mouse HTR2A agonism via beta-arrestin recruitment | P35363 | CHO-K1 mHTR2A beta-arrestin complementation, luminescence; percent of 30 µM serotonin response | activation, % at 7.6 µM | 360,000 tested, 0.66% active;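 active means activation above a run cutoff, the mean activation of all tested compounds plus 3 SD, cut at about 14% in these data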
Target sequence (P35363 whole entry, looked up): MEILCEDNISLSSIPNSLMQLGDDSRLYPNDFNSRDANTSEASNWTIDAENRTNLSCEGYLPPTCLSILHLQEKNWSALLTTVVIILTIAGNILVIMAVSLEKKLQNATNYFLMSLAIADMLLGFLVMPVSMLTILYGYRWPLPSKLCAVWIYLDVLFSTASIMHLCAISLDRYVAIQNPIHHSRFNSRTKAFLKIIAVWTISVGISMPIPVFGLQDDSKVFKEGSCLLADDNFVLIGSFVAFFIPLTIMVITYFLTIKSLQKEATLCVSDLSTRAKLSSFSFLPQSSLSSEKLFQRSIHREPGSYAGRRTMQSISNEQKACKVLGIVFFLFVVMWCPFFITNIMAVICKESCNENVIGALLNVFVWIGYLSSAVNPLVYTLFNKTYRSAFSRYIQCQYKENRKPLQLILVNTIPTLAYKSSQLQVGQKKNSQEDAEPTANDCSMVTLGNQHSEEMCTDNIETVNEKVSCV
Hep lipid drop = modulators of hepatic lipid droplet formation; 240,000 tested, 0.4% active; AID 1656; AML12 mouse hepatocytes, oleate lipid droplets, BODIPY imaging; inhibition, % at 6.5 µM;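 active means lipid droplet intensity inhibited by at least 50%, with more than 500 cells counted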
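material = mouse AML12 hepatocyte cell line, fixed after treatment | also added = 100 µM oleic acid challenge | doses = compound at 6.5 µM only | schedule = overnight exposure | technique = Image-based BODIPY and DAPI two-channel analysis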
MC4R ag barr = agonists of human melanocortin 4 receptor (MC4R) beta-arrestin | P32245 | U2OS MC4R beta-arrestin complementation, luminescence; percent of melanotan II response, DMSO zero | activation, % at 8.9 µM | 360,000 tested, 0.98% active;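 active means activation above a per-plate cutoff, the mean activation of sample wells on that plate plus 3 SD, cut at about 8% in these data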
NTR1 agonist = NTR1 (human) agonism. P30989. NTR1-U2OS beta-arrestin-GFP spot imaging, agonist mode. activation, % at 20 µM. 330,000 tested, 0.17% active. AID 493036;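 active means activation at or above 40% of the spot to cytoplasm intensity ratio, with at least 20 cells analyzed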
MC4R antagonist = human MC4R antagonism in cAMP assay. inhibition, % at 6.5 µM. P32245. MC4R-expressing cells, MTII-stimulated cAMP, LANCE TR-FRET. AID 540295. 360,000 tested, 0.48% active;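 active means inhibition above its plate's cutoff, the mean of tested wells on that plate plus 3 SD, cut at about 29% in these data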
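Assay system: human MC4R-expressing U2OS cells; reagent: Melanotan II stimulation of cells; dosing: 6.5 µM single dose; timing: compound 30 min, challenge 1 h, detection 1 h; signal: TR-FRET cAMP assay; replicates: one well per compound, no replicates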
PREPL inh = human PREPL enzyme inhibition; Q4J6C6; recombinant PREPL, fluorescence polarization activity-based probe; inhibition, % at 5.96 µM; 320,000 tested, 0.68% active; in the data active means inhibition above about 43%
cAMP nonselect = nonselective cAMP signaling inhibitor, MC4R antagonist counter-screen | inhibition, % at 6.5 µM | 1,600 tested, 26% active | parental U2OS, forskolin cAMP, LANCE TR-FRET | AID 602193 | shares compounds with MC4R antagonist;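 active means mean inhibition over triplicates above the low-control well mean plus 3 SD, set per campaign, cut at about 13% in these data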;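 further: signal is single emission at 671 nm which falls as cellular cAMP rises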
MC4R cAMP antag = human MC4R cAMP antagonism confirmation; 1,600 tested, 27% active; inhibition, % at 6.5 µM; shares compounds with MC4R antagonist; MC4R-expressing cells, MTII-stimulated cAMP, TR-FRET; in the data active means inhibition above about 29%
A number is an active result; n = inactive; x = no result shown. Rows were chosen to be rich in hits. Some 2.7% of all compounds tested hit in one or more screens of this group.

SMILES | m5-HT2A agonist | Hep lipid drop | MC4R ag barr | NTR1 agonist | MC4R antagonist | PREPL inh | cAMP nonselect | MC4R cAMP antag
COCCN(C(=O)c1csnn1)C(C(=O)NC1CCCC1)c1ccccc1F (stereo unspecified) | n | n | n | n | 29 | n | n | n
O=C(NCC(=O)N1CCCC(C(F)(F)F)C1)c1cccs1 (stereo unspecified) | n | x | n | x | n | x | x | x
COc1ccc(CCCNC(=O)C2(C)Cc3c(-c4ccc(NC(C)=O)cc4)ccnc3O2)cc1 (stereo unspecified) | n | x | n | x | 34 | x | n | n
CC1CCN(c2nc(Cl)nc(Nc3ccc([N+](=O)[O-])cc3)n2)CC1 | n | n | n | n | 32 | n | n | 36
CC1Cc2ccccc2N1S(=O)(=O)c1cnc(Cl)c(Br)c1 (stereo unspecified) | n | n | n | n | 30 | n | 22 | 38
O=C1CSC(c2cccnc2)N1Cc1cccnc1 (stereo unspecified) | n | n | n | n | 29 | n | n | n
O=C(C1CC(=O)N(c2ccc3c(c2)OCCO3)C1)N1CCN(c2cccc(C(F)(F)F)c2)CC1 (stereo unspecified) | n | x | n | n | n | n | x | x
Cc1sc2ncn(CC(=O)NCCCC(=O)N3CCCCC3)c(=O)c2c1C | n | n | n | n | n | n | x | x
CN1CCN(C(=O)c2cc(S(=O)(=O)Nc3ccccc3F)c(Cl)cc2Cl)CC1 | n | n | n | n | 35 | n | n | n
CC(c1ccccc1)N(CC(=O)NC1CCCCC1)S(=O)(=O)c1cccc(C(F)(F)F)c1 (stereo unspecified) | n | n | n | n | n | n | x | x
Cc1nn(C)cc1S(=O)(=O)NC1CCCC1 | n | n | n | n | n | n | x | x
CC(=O)Nc1cc(-c2ccc(S(C)(=O)=O)cc2)cn2c(-c3ccc(F)cc3)cnc12 | n | x | n | x | n | x | x | x
CCCS(=O)(=O)NC(=O)C1(C)CCN(C(=O)c2ccc(C(F)(F)F)cc2)C1 (stereo unspecified) | n | x | n | x | n | x | x | x
O=C(Nc1ccccn1)c1ccc(Br)s1 | n | n | n | n | 31 | n | n | n
N/C(CC(=O)Nc1ccc(F)c(Cl)c1)=N\OC(=O)c1cccs1 | n | n | n | n | 36 | n | n | n
CC(=O)c1cccc(NC(=O)COC(=O)c2ccccc2C)c1 | n | n | n | n | 38 | n | n | n
COc1ccc(CCNC(=O)c2ccc(Cl)cc2)cc1OC | n | n | n | n | n | n | x | x
O=C(Nc1ccccc1C(=O)O)c1cccc(N2C(=O)c3ccccc3C2=O)c1 | n | n | n | n | n | n | x | x
Cc1ccc(-n2cccc2/C=C2\C(=N)N3N=C(C(C)C)SC3=NC2=O)cc1 | n | n | n | n | 73 | n | n | n
O=C(N[C@H]1C/C=C\C[C@H](CC(=O)N(CCO)Cc2ccccc2)C(=O)NC[C@H](c2ccccc2)OC1=O)OCC1c2ccccc2-c2ccccc21 | n | x | n | n | 32 | n | n | n
CC(C)Cn1c(N)c(C(=O)COC(=O)c2ccc([N+](=O)[O-])o2)c(=O)n(C)c1=O | n | n | n | n | 35 | n | n | n
COCCNC(=O)C(c1ccccc1F)N(C(=O)C(=O)NC1CCCC1)C1CCCCC1 (stereo unspecified) | n | n | n | n | 29 | n | n | n
CC(=O)Nc1ccc(C(=O)OCC(=O)Nc2ccccc2Sc2ccccc2)cc1 | n | n | n | n | n | n | x | x
CN(Cc1ccccc1)c1nc(N)nc(Cl)c1C=O | n | x | n | n | 34 | n | 17 | n
CC1(C)CC2CC(C)(CN2/C=C2/CCCCC2=O)C1 (stereo unspecified) | n | n | n | n | n | n | x | x
SMILES | m5-HT2A agonist | Hep lipid drop | MC4R ag barr | NTR1 agonist | MC4R antagonist | PREPL inh | cAMP nonselect | MC4R cAMP antag
O=C(Nc1ccccc1[N+](=O)[O-])OCC=Cc1ccccc1 | n | x | n | x | n | x | x | x
COc1ccc(C(=O)OC(C)C(=O)NC(C)CCc2ccccc2)c(OC)c1 (stereo unspecified) | n | x | n | n | n | n | x | x
Cc1ccc([C@@H]2[C@@H]3C(=O)N(C)C(=O)[C@@H]3[C@]3(Cc4ccccc4)C(=O)N(Cc4ccccn4)CC(=O)N23)o1 | n | n | n | n | n | n | x | x
CC1c2cc3c(cc2CCN1C(=O)c1cccc(Cl)c1)OCCCO3 (stereo unspecified) | n | n | n | n | n | n | x | x
CCOC(=O)C(=O)Nc1cccc(C(=O)OCC)c1 | n | n | n | n | 29 | n | n | n
O=C1c2ccccc2C(=O)c2c1cccc2N1CCCC1 | n | n | n | x | n | n | x | x
COC(=O)c1ccc2c(=O)n(Cc3ccco3)c(SCC(=O)Nc3ccccc3Cl)nc2c1 | n | x | n | n | 29 | n | n | n
Cc1nc(SCCC(=O)O)c2ccccc2n1 | n | n | n | n | 54 | n | 19 | 34
COc1ccccc1C(=O)NC(=O)COC(=O)c1cccc(OC(F)F)c1 | n | x | n | n | n | n | x | x
COc1ccc(/C=C2\C(=O)ON=C2c2ccccc2)cc1OC | n | n | n | n | 31 | n | n | n
CN(C)c1ccc(CCc2ccc(N)cc2)cc1 | n | x | n | n | n | n | x | x
Nc1ncnc(Nc2ccc(F)cc2)n1 | n | n | n | n | n | n | x | x
COc1ccc([N+](=O)[O-])c(C=CC(=O)c2ccccn2)c1 | n | x | n | x | 30 | x | n | n
O/N=C/c1cn(-c2ccccc2)nc1-c1ccccc1 | n | n | n | x | n | x | x | x
O=C(/C=C/c1cccs1)c1ccc(NC(=O)c2cccc(Br)c2)cc1 | n | n | n | n | n | n | x | x
CCN1CCN(c2cc(C)c3cc(NC(=O)c4ccc(OC)c(OC)c4)ccc3n2)CC1 | n | x | n | n | n | n | x | x
COc1ccc(N(CC(=O)N2CCN(c3ccccc3F)CC2)S(=O)(=O)c2ccc(C)cc2)cc1 | n | n | n | n | n | n | x | x
C[C@H](NC(=O)c1nc[nH]c1C(=O)N[C@@H](Cc1ccccc1)C(=O)OCc1ccccc1)C(=O)OC(C)(C)C | n | n | n | n | 34 | n | n | n
CCCc1cc(=O)oc2c3c(c4c(c12)OC(C)(C)C=C4)OC(C)C(C)C3O (stereo unspecified) | n | n | n | n | 30 | n | n | n
Cc1nc2c(Br)c(C)nn2c2c1CCC2 | n | n | n | n | n | n | x | x
CCNc1nc(Oc2ccc(=O)n(-c3ccccc3)n2)nc(N(C)C)n1 | n | x | n | n | n | n | x | x
